# In ChEMBL document CHEMBL1128736, “Synthesis and anti-HIV activity of [AZT]-[TSAO-T] and [AZT]-[HEPT] dimers as potential multifunctional inhibitors of HIV-1 reverse transcriptase” (J Med Chem, 1995):
# Key:
# Format in all cases: functional, organism-based
# [1] = tested on: Human immunodeficiency virus 1; assay: Inhibitory effect against HIV-1 replication in CEM cells.; conditions: Human immunodeficiency virus 1, CCRF-CEM
# Summary of the method: (§1)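 CEM cells (4×10^5/mL; wild-type CEM/0 or thymidine kinase-deficient CEM/TK⁻) infected with HIV-1 or HIV-2 (ROD) at ~100 CCID50/mL, then mixed 1:1 with serial compound dilutions. After 4 days, virus-induced giant cell formation was scored microscopically. EC50 is the concentration inhibiting virus-induced cytopathicity by 50%.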
# [2] = tested on: Human immunodeficiency virus 2; assay: Inhibitory effect against HIV-2 replication in CEM /TK-(thymidine kinase deficient) cells.; conditions: Human immunodeficiency virus 2, CCRF-CEM; summary of the method: as §1
# [3] = tested on: Human immunodeficiency virus 2; assay: Inhibitory effect against HIV-2 replication in CEM cells.; conditions: Human immunodeficiency virus 2, CCRF-CEM; summary of the method: as §1
Compound,EC50 [1] [µM],EC50 [2] [µM],EC50 [3] [µM]
Cc1cn([C@@H]2O[C@H](CO[Si](C)(C)C(C)(C)C)C3(OS(=O)(=O)C=C3N)[C@H]2O[Si](C)(C)C(C)(C)C)c(=O)[nH]c1=O (stereo partly drawn),0.05,> 6,> 6
Cc1cn(C2CC(N=[N+]=[N-])C(CO)O2)c(=O)n(CCCBr)c1=O (stereo not drawn),> 50,–,> 50
Cc1cn(C2CC(N=[N+]=[N-])C(CO)O2)c(=O)n(CCCCCCCCCBr)c1=O (stereo not drawn),> 8,> 8,> 8
Cc1cn([C@@H]2O[C@H](CO[Si](C)(C)C(C)(C)C)[C@@]3(OS(=O)(=O)C=C3N)[C@H]2O[Si](C)(C)C(C)(C)C)c(=O)n(CCCn2c(=O)c(C)cn([C@H]3C[C@H](O)[C@@H](CO)O3)c2=O)c1=O,0.06,> 4,> 4
Cc1cn([C@@H]2O[C@H](CO[Si](C)(C)C(C)(C)C)[C@@]3(OS(=O)(=O)C=C3N)[C@H]2O[Si](C)(C)C(C)(C)C)c(=O)n(CCCCCCn2c(=O)c(C)cn([C@H]3C[C@H](O)[C@@H](CO)O3)c2=O)c1=O,0.55,–,> 4
Cc1cn([C@@H]2O[C@H](CO[Si](C)(C)C(C)(C)C)[C@@]3(OS(=O)(=O)C=C3N)[C@H]2O[Si](C)(C)C(C)(C)C)c(=O)n(CCCCCCCn2c(=O)c(C)cn([C@H]3C[C@H](N=[N+]=[N-])[C@@H](CO)O3)c2=O)c1=O,1.58,–,> 100
Cc1cn([C@@H]2O[C@H](CO[Si](C)(C)C(C)(C)C)[C@@]3(OS(=O)(=O)C=C3N)[C@H]2O[Si](C)(C)C(C)(C)C)c(=O)n(CCCCCCn2c(=O)c(C)cn([C@H]3C[C@H](N=[N+]=[N-])[C@@H](CO)O3)c2=O)c1=O,0.21,> 100,> 100
Cc1cn([C@@H]2O[C@H](CO[Si](C)(C)C(C)(C)C)[C@@]3(OS(=O)(=O)C=C3N)[C@H]2O[Si](C)(C)C(C)(C)C)c(=O)n(CCCCCn2c(=O)c(C)cn([C@H]3C[C@H](N=[N+]=[N-])[C@@H](CO)O3)c2=O)c1=O,0.22,> 100,> 100
Cc1cn([C@@H]2O[C@H](CO[Si](C)(C)C(C)(C)C)[C@@]3(OS(=O)(=O)C=C3N)[C@H]2O[Si](C)(C)C(C)(C)C)c(=O)n(CCCCCCBr)c1=O,0.47,–,> 25
Cc1cn([C@@H]2O[C@H](CO[Si](C)(C)C(C)(C)C)[C@@]3(OS(=O)(=O)C=C3N)[C@H]2O[Si](C)(C)C(C)(C)C)c(=O)n(CCCBr)c1=O,0.11,–,> 100
Cc1cn([C@H]2C[C@H](O)[C@@H](CO)O2)c(=O)n(CCCCCCCn2c(=O)c(C)c(Sc3ccccc3)n(COCCO)c2=O)c1=O,> 30,–,> 30
Cc1cn([C@H]2C[C@H](O)[C@@H](CO)O2)c(=O)n(CCCCCCn2c(=O)c(C)c(Sc3ccccc3)n(COCCO)c2=O)c1=O,79,–,> 30
Cc1cn([C@@H]2O[C@H](CO[Si](C)(C)C(C)(C)C)[C@@]3(OS(=O)(=O)C=C3N)[C@H]2O[Si](C)(C)C(C)(C)C)c(=O)n(CCCCn2c(=O)c(C)cn([C@H]3C[C@H](N=[N+]=[N-])[C@@H](CO)O3)c2=O)c1=O,0.2,> 100,> 100
Cc1cn([C@@H]2O[C@H](CO[Si](C)(C)C(C)(C)C)[C@@]3(OS(=O)(=O)C=C3N)[C@H]2O[Si](C)(C)C(C)(C)C)c(=O)n(CCCn2c(=O)c(C)cn([C@H]3C[C@H](N=[N+]=[N-])[C@@H](CO)O3)c2=O)c1=O,0.1,> 100,> 100
Cc1cn([C@@H]2O[C@H](CO[Si](C)(C)C(C)(C)C)[C@@]3(OS(=O)(=O)C=C3N)[C@H]2O[Si](C)(C)C(C)(C)C)c(=O)n(CCCCCCCCCn2c(=O)c(C)cn([C@H]3C[C@H](N=[N+]=[N-])[C@@H](CO)O3)c2=O)c1=O,15.3,> 100,> 100
Cc1cn([C@@H]2O[C@H](CO[Si](C)(C)C(C)(C)C)[C@@]3(OS(=O)(=O)C=C3N)[C@H]2O[Si](C)(C)C(C)(C)C)c(=O)n(CCCCCCCn2c(=O)c(C)cn([C@H]3C[C@H](O)[C@@H](CO)O3)c2=O)c1=O,0.22,–,> 4

Compound,EC50 [1] [µM],EC50 [2] [µM],EC50 [3] [µM]
Cc1cn([C@@H]2O[C@H](CO[Si](C)(C)C(C)(C)C)[C@@]3(OS(=O)(=O)C=C3N)[C@H]2O[Si](C)(C)C(C)(C)C)c(=O)n(CCCCCCCCn2c(=O)c(C)cn([C@H]3C[C@H](N=[N+]=[N-])[C@@H](CO)O3)c2=O)c1=O,1.56,–,> 100
Cc1cn([C@H]2C[C@H](O)[C@@H](CO)O2)c(=O)n(CCCCCCCBr)c1=O,> 10,> 10,> 10
Cc1cn([C@@H]2O[C@H](CO[Si](C)(C)C(C)(C)C)[C@@]3(OS(=O)(=O)C=C3N)[C@H]2O[Si](C)(C)C(C)(C)C)c(=O)n(CCCCCCCCCBr)c1=O,> 1,> 1,> 1
Cc1cn([C@@H]2O[C@H](CO[Si](C)(C)C(C)(C)C)[C@@]3(OS(=O)(=O)C=C3N)[C@H]2O[Si](C)(C)C(C)(C)C)c(=O)n(CCCCCCCCBr)c1=O,> 1,> 1,> 1
Cc1cn([C@@H]2O[C@H](CO[Si](C)(C)C(C)(C)C)[C@@]3(OS(=O)(=O)C=C3N)[C@H]2O[Si](C)(C)C(C)(C)C)c(=O)n(CCCCCCCBr)c1=O,0.79,> 5,> 1
Cc1cn(C2CC(N=[N+]=[N-])C(CO)O2)c(=O)n(CCCCCCn2c(=O)c(C)c(Sc3ccccc3)n(COCCO)c2=O)c1=O (stereo not drawn),> 5,> 5,> 5
Cc1cn(C2CC(N=[N+]=[N-])C(CO)O2)c(=O)n(CCCCCBr)c1=O (stereo not drawn),> 50,> 10,> 50
Cc1cn(C2CC(N=[N+]=[N-])C(CO)O2)c(=O)n(CCCCCCBr)c1=O (stereo not drawn),–,> 45,–
Cc1cn(C2CC(N=[N+]=[N-])C(CO)O2)c(=O)n(CCCCCCCn2c(=O)c(C)c(Sc3ccccc3)n(COCCO)c2=O)c1=O (stereo not drawn),> 5,–,> 5
Cc1c(Sc2ccccc2)n(COCCO)c(=O)n(CCCCCCCBr)c1=O,> 8,> 8,> 8
Cc1cn(C2CC(N=[N+]=[N-])C(CO)O2)c(=O)n(CCCCCCCCBr)c1=O (stereo not drawn),> 8,> 8,> 8
Cc1c(Sc2ccccc2)n(COCCO)c(=O)n(CCCCCCBr)c1=O,–,> 8,–
Cc1cn([C@H]2C[C@H](O)[C@@H](CO)O2)c(=O)[nH]c1=O [DOXRIBTIMINE],> 40,> 40,> 40
Cc1c(Sc2ccccc2)n(COCCO)c(=O)[nH]c1=O [HEPT],–,> 100,> 100
Cc1cn([C@H]2C[C@H](N=[N+]=[N-])[C@@H](CO)O2)c(=O)[nH]c1=O [ZIDOVUDINE],0.011,> 35,0.011
